{"data": "Measurements gathered from unrelated publications", "CDK7 with cyclin H": "Cyclin-dependent kinase 7, with cyclin H (CDK7, Homo sapiens, UniProt P50613)", "PDE4D": "3',5'-cyclic-AMP phosphodiesterase 4D (PDE4D, Homo sapiens, UniProt Q08499)", "PPP3CA": "Protein phosphatase 3 catalytic subunit alpha (PPP3CA, Homo sapiens, UniProt Q08209)", "note": "Lines come from different studies, so protocols differ."}
{"Compound": "COc1cc([C@@H]2c3cc4c(cc3[C@H](O)[C@H]3COC(=O)[C@H]23)OCO4)cc(OC)c1OC", "target": "CDK7 with cyclin H", "observed": "enzyme activity", "action": "inhibitor", "technique": "ADP detection", "concentration": "10 µM", "inhibition": "17.2%"}
{"Compound": "C[C@@H]1CCO[C@H]2Cn3cc(C(=O)NCc4ccc(F)cc4F)c(=O)c(O)c3C(=O)N12", "target": "Gag-Pol polyprotein, integrase (gag-pol, Human immunodeficiency virus type 1 group M subtype B, UniProt P04585)", "observed": "enzyme activity", "action": "inhibitor", "concentration": "50 nM", "inhibition": "> 50%"}
{"Compound": "O=C(O)CC(O)(CC(=O)O)C(=O)O", "target": "PDE4D", "observed": "enzyme activity", "action": "inhibitor", "technique": "radiometric", "concentration": "50 µM", "inhibition": "99.2%"}
{"Compound": "C=C[C@H]1C[N@@]2CC[C@H]1C[C@@H]2[C@@H](O)c1ccnc2ccccc12", "target": "CDK7 with cyclin H", "observed": "enzyme activity", "action": "inhibitor", "technique": "ADP detection", "concentration": "10 µM", "inhibition": "12.9%"}
{"Compound": "CCOC(=O)C1=C(C)NC(c2ccccc2)=C(C(=O)OCc2ccccc2)C1C#Cc1ccccc1 (centres unmarked)", "target": "Adenosine receptor A2a (Adora2a, Mus musculus, UniProt Q60613)", "observed": "ligand displacement", "technique": "radioligand", "concentration": "10 µM", "notes": "cell membranes", "inhibition": "0%"}
{"Compound": "COc1cc(O)ccc1/C=C/C(=O)c1ccc(O)cc1", "target": "PDE4D", "observed": "enzyme activity", "action": "inhibitor", "technique": "radiometric", "concentration": "50 µM", "inhibition": "62.8%"}
{"Compound": "CCN(CC)CCCC[C@H](NC(=O)[C@H](CC(C)C)NC(=O)[C@H](C)NC(=O)[C@H](Cc1ccccc1)NC(=O)c1ccc(C(C)(C)C)cc1)C(=O)N[C@@H](CO)C(=O)OC", "target": "Prostaglandin E2 receptor EP4 subtype (PTGER4, Homo sapiens, UniProt P35408)", "observed": "ligand displacement", "technique": "radioligand", "concentration": "10 µM", "inhibition": "5%"}
{"Compound": "COc1c(-c2ccc3c(c2)OCO3)oc2c(ccc3occc32)c1=O", "target": "CDK7 with cyclin H", "observed": "enzyme activity", "action": "inhibitor", "technique": "ADP detection", "concentration": "10 µM", "inhibition": "30.4%"}
{"Compound": "O=c1c(O)c(-c2ccc(O)c(O)c2)oc2cc(O)cc(O)c12", "target": "PDE4D", "observed": "enzyme activity", "action": "inhibitor", "technique": "radiometric", "concentration": "50 µM", "inhibition": "100%"}
{"Compound": "N=C(N)Nc1ccc(C(=O)Nc2ccc3c(c2)B(O)OC3)cc1", "target": "Prothrombin (F2, Homo sapiens, UniProt P00734)", "observed": "enzyme activity", "action": "inhibitor", "concentration": "50 µM", "inhibition": "10.7%"}
{"Compound": "COC(=O)c1cc(O)c(O)c(O)c1", "target": "PDE4D", "observed": "enzyme activity", "action": "inhibitor", "technique": "radiometric", "concentration": "50 µM", "inhibition": "-5.1%"}
{"Compound": "C#Cc1n[nH]c2c(-c3cn([C@@H](C)c4ccccn4)c(=O)[nH]c3=O)cc(F)cc12", "target": "Serine/threonine-protein kinase PAK 2 (PAK2, Homo sapiens, UniProt Q13177)", "observed": "enzyme activity", "action": "inhibitor", "concentration": "0.1 µM", "inhibition": "4.1%"}
{"Compound": "COc1cc(Nc2ncc(F)c(Nc3ccc4c(n3)NC(=O)C(C)(C)O4)n2)cc(OC)c1OC", "target": "Mitogen-activated protein kinase 7 (MAPK7, Homo sapiens, UniProt Q13164)", "observed": "binding", "technique": "competition with immobilised ligand", "concentration": "10 µM", "inhibition": "19%"}
{"Compound": "COc1ccc(-c2coc3cc(O)ccc3c2=O)cc1", "target": "PDE4D", "observed": "enzyme activity", "action": "inhibitor", "technique": "radiometric", "concentration": "50 µM", "inhibition": "5.54%"}
{"Compound": "C[C@H](C(=O)N[C@H]1COc2ccccc2[C@@H]1S(C)(=O)=O)c1ccc(F)cc1", "target": "PPP3CA", "observed": "enzyme activity", "action": "inhibitor", "concentration": "10 µM", "inhibition": "8%"}
{"Compound": "COc1c2ccoc2cc2oc(=O)ccc12", "target": "CDK7 with cyclin H", "observed": "enzyme activity", "action": "inhibitor", "technique": "ADP detection", "concentration": "10 µM", "inhibition": "-13.6%"}
{"Compound": "O=C1C[C@@H](c2ccc(O[C@@H]3O[C@H](CO)[C@@H](O)[C@H](O)[C@H]3O)cc2)Oc2cc(O)ccc21", "target": "PDE4D", "observed": "enzyme activity", "action": "inhibitor", "technique": "radiometric", "concentration": "50 µM", "inhibition": "14%"}
{"Compound": "O=C(Nc1cccnn1)N1CCN([C@@H]2CCOc3cc(C(F)(F)F)ccc32)CC1", "target": "PDE4D", "observed": "enzyme activity", "action": "inhibitor", "concentration": "20 µM", "inhibition": "1%"}
{"Compound": "COc1ccc(Cc2nccc3cc(OC)c(OC)cc23)cc1OC", "target": "CDK7 with cyclin H", "observed": "enzyme activity", "action": "inhibitor", "technique": "ADP detection", "concentration": "10 µM", "inhibition": "-1.4%"}
{"Compound": "Cn1cc(-c2cc(F)cc(N3CCn4c(cc5c4CCCC5)C3=O)c2CO)cc(Nc2ccc(N3CCN(C4COC4)CC3)cn2)c1=O", "target": "Protein kinase C gamma type (PRKCG, Homo sapiens, UniProt P05129)", "observed": "enzyme activity", "action": "inhibitor", "concentration": "0.1 µM", "inhibition": "12%"}
{"Compound": "O=C(/C=C/c1ccc(O)cc1)c1ccc(O)cc1O", "target": "PDE4D", "observed": "enzyme activity", "action": "inhibitor", "technique": "radiometric", "concentration": "50 µM", "inhibition": "52%"}
{"Compound": "COCc1c(-c2cc3cc(C)cc(OC)c3s2)c2c(N)ncnn2c1CN1CCNC(=O)C1", "target": "3-hydroxy-3-methylglutaryl-coenzyme A reductase (HMGCR, Homo sapiens, UniProt P04035)", "observed": "enzyme activity", "action": "inhibitor", "concentration": "10 µM", "inhibition": "1%"}
{"Compound": "CC[C@@]1(O)C(=O)OCc2c1cc1n(c2=O)Cc2cc3ccccc3nc2-1", "target": "CDK7 with cyclin H", "observed": "enzyme activity", "action": "inhibitor", "technique": "ADP detection", "concentration": "10 µM", "inhibition": "20.7%"}
{"Compound": "c1ccc(C(NCCNC(c2ccccc2)c2ccccc2)c2ccccc2)cc1", "target": "PPP3CA", "observed": "enzyme activity", "action": "inhibitor", "concentration": "10 µM", "inhibition": "32%"}
{"Compound": "CN1CCc2cc3c(cc2[C@H]1[C@@H]1OC(=O)c2c1ccc1c2OCO1)OCO3", "target": "CDK7 with cyclin H", "observed": "enzyme activity", "action": "inhibitor", "technique": "ADP detection", "concentration": "10 µM", "inhibition": "22%"}
{"Compound": "CC(C)=CCc1cc(-c2coc3cc(O)cc(O)c3c2=O)cc(O)c1O", "target": "PDE4D", "observed": "enzyme activity", "action": "inhibitor", "technique": "radiometric", "concentration": "5 µM", "inhibition": "84.6%"}
